Data from ChEMBL document CHEMBL1141230, “Synthesis and pharmacology of willardiine derivatives acting as antagonists of kainate receptors” (J Med Chem, 2005).
pIC50, pKd, pKi: −log10 of the molar value.

Assays:
[1] = molecular target: Glutamate receptor ionotropic, kainate 1 (Rattus norvegicus, UniProt P22756); experiment: Antagonism on GLUK5 containing kainate induced depolarization of isolated neonatal rat dorsal root C-fibers; assay type: functional
[2] = molecular target: Glutamate receptor ionotropic, kainate 2 (Rattus norvegicus, UniProt P42260); experiment: (§1) Displacement of [3H]kainate from rat GLUK6 receptor expressed in HEK293 cells; assay type: cell-based
Glutamate receptor ionotropic, kainate 2, sequence (P42260 whole entry): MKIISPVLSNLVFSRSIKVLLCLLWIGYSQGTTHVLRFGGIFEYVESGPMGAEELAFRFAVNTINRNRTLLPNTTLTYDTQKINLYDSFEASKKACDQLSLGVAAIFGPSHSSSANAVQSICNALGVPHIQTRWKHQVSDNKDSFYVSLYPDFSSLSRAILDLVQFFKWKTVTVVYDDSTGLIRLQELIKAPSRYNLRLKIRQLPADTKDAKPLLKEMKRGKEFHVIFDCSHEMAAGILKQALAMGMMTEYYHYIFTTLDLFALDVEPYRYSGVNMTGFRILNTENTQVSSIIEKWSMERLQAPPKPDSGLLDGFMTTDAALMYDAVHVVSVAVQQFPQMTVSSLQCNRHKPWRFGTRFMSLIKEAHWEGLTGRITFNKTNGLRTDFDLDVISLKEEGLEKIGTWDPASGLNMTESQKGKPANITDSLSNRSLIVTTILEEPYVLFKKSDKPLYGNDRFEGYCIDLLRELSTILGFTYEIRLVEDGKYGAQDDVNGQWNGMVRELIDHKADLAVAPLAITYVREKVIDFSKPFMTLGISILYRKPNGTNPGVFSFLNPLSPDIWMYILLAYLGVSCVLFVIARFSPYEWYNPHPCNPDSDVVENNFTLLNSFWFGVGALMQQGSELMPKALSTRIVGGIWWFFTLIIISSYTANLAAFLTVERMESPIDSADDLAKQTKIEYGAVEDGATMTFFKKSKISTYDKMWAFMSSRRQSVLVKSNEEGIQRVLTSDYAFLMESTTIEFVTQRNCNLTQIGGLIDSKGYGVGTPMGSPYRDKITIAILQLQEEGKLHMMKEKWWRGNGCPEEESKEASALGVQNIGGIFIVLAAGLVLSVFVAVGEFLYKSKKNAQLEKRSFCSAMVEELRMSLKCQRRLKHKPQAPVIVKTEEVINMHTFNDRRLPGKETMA

[3] = molecular target: T1, Glutamate receptor ionotropic, AMPA (Rattus norvegicus, UniProt P19490+P19491+P19492+P19493); experiment: Displacement of [3H](S)-5-fluorowillardiine from AMPA receptor in rat brain membrane; assay type: cell membranes
[4] = molecular target: T1, Glutamate receptor ionotropic, AMPA; experiment: (§2) Antagonist activity on AMPA receptor expressed on rat motoneurons by its ability to reduce the fast component dorsal root evoked ventral root potential (fDR-VRP); assay type: functional
[5] = molecular target: Glutamate receptor ionotropic, kainate (Rattus norvegicus); experiment: Displacement of [3H]SYM2081 from kainate receptor in rat brain membrane
[6] = molecular target: Glutamate receptor ionotropic, kainate 1 (Rattus norvegicus) (UniProt P22756); experiment: Percentage depression of GLUK5 containing kainate induced depolarization on isolated neonatal rat dorsal root C-fibers at 200 uM; assay type: functional
Glutamate receptor ionotropic, kainate 1 (Rattus norvegicus), sequence (P22756 whole entry): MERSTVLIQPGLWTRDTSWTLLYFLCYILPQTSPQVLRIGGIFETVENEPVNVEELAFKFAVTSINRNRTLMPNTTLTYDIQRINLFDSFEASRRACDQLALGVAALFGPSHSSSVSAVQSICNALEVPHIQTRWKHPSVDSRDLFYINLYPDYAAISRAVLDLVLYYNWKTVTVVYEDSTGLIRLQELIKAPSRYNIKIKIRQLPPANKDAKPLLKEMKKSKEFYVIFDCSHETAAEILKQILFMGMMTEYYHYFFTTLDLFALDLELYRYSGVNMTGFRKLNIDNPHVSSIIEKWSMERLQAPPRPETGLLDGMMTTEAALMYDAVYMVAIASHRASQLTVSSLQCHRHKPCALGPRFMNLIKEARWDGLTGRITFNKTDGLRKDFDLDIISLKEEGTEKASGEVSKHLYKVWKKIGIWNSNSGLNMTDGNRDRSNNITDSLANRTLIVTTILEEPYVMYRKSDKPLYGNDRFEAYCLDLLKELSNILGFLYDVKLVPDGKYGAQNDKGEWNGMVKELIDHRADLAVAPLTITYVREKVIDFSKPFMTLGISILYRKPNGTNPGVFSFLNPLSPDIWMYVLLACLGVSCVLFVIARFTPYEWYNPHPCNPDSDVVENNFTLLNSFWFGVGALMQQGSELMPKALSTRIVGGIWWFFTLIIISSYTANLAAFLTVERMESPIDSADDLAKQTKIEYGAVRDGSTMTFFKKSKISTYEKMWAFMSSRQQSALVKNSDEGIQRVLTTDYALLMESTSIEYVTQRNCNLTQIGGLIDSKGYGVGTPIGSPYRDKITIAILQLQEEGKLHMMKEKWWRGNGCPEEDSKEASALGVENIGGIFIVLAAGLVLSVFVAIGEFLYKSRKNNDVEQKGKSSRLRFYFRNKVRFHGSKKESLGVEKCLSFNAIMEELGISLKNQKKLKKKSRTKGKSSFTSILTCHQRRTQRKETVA

[7] = molecular target: Glutamate receptor ionotropic, AMPA (Rattus norvegicus, UniProt P19491+P19492+P19493+P19490); experiment: as §2; assay type: functional
[8] = molecular target: Glutamate receptor ionotropic, kainate 1 (Homo sapiens) (UniProt P39086); experiment: Inhibitory effect on glutamate-induced calcium influx at homomeric human GLUK5 receptor expressed in HEK293 cells; assay type: functional, cell-based
Glutamate receptor ionotropic, kainate 1 (Homo sapiens), sequence (P39086 whole entry): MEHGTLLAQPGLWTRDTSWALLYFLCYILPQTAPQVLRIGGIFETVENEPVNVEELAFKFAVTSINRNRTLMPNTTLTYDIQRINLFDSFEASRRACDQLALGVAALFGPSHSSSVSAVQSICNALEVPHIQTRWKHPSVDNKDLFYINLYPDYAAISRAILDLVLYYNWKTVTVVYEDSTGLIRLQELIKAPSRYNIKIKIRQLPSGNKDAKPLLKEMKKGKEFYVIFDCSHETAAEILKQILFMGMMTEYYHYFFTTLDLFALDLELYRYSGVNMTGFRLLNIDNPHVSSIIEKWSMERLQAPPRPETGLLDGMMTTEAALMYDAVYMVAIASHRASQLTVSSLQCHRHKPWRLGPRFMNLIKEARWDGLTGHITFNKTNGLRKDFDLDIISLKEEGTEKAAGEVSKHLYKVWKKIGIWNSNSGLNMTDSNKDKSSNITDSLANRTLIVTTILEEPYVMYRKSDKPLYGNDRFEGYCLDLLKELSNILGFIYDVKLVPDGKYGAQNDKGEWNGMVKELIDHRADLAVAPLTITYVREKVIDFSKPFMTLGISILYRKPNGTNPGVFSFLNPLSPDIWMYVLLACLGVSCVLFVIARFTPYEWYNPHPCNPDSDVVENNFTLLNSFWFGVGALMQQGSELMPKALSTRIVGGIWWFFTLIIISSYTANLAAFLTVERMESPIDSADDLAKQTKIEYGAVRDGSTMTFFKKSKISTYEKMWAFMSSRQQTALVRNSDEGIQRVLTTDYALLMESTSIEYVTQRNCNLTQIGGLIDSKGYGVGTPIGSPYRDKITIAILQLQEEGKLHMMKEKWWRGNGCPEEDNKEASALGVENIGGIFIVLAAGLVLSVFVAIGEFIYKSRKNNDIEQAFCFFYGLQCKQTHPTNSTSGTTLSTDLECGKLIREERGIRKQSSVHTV
Outline: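 HEK293 cells stably expressing human GLUK5(Q), calcium fluorescence assay (FLIPR) in presence of concanavalin A. Antagonist added alone first, then with 100 µM glutamate. Curves fitted with slope fixed at 1; Kb from IC50 via Cheng-Prusoff using glutamate EC50 determined in same plate.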

[9] = Inhibitory effect on glutamate-induced calcium influx at homomeric human GLUK5/GLUK6 receptor clone expressed in HEK293 cells; assay type: functional
Outline: (§3)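 HEK293 lines stably coexpressing human GLUK5 with GLUK2 or GLUK6 (GLUK5(R)/GLUK6(Q)), FLIPR calcium assay with concanavalin A present. Antagonist given alone at first addition, then with 100 µM glutamate at second. Curves fit with slope 1, top/bottom fixed at 100%/0%. Kb = IC50/(1+[Glu]/EC50 Glu), glutamate EC50 from curves on same plate.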

[10] = Inhibitory effect on glutamate-induced calcium influx at homomeric human GLUK5/GLUK2 receptor clone expressed in HEK293 cells; assay type: functional; outline: as §3
[11] = molecular target: Glutamate receptor ionotropic, kainate 2 (Rattus norvegicus) (UniProt P42260); experiment: as §1; assay type: cell-based
Glutamate receptor ionotropic, kainate 2 (Rattus norvegicus), sequence (P42260 whole entry): as the sequence (P42260 whole entry) above

Glutamate receptor ionotropic, kainate 1, sequence (P22756 whole entry): as the sequence (P22756 whole entry) above

SMILES	pKd [1]	pKi [2]	pIC50 [4]	other results
N[C@@H](Cn1ccc(=O)n(CCC(=O)O)c1=O)C(=O)O	4.14	< 4.00	–	–
N#Cc1cc2c(cc1[N+](=O)[O-])=NC(=O)C(=O)N=2	5.78	5.98	–	–
N[C@@H](Cn1ccc(=O)n(CC(=O)O)c1=O)C(=O)O	–	–	3.54	pKi [3]: 3.71
N[C@@H](Cn1ccc(=O)n(Cc2ccccc2C(=O)O)c1=O)C(=O)O	6.40	< 3.00	3.97	–
N[C@@H](Cn1cc(I)c(=O)n(CCC(=O)O)c1=O)C(=O)O	5.09	< 4.00	4.86	pKi [3]: 5.30; pKi [5]: 4.28
N[C@H](Cn1ccc(=O)n(CCCC(=O)O)c1=O)C(=O)O	–	–	–	pKi [3]: 3.83; Activity [6]: 22.8%; pKi [5]: < 3.30
N[C@@H](Cn1ccc(=O)n(Cc2cccc(C(=O)O)c2)c1=O)C(=O)O	4.31	< 3.00	–	–
N[C@@H](Cn1ccc(=O)n(Cc2ccc(C(=O)O)cc2)c1=O)C(=O)O	5.03	< 4.00	–	–
N[C@@H](Cn1c(=O)ccn(CC(=O)O)c1=O)C(=O)O	–	< 4.00	–	pKi [3]: < 3.00; pKi [5]: < 3.30
N[C@@H](Cn1cc(I)c(=O)n(Cc2ccccc2C(=O)O)c1=O)C(=O)O	6.68	< 4.00	4.13	–
N[C@@H](Cn1ccc(=O)n(CCCC(=O)O)c1=O)C(=O)O	4.22	< 3.00	3.87	pKi [3]: 4.75; pKi [5]: 4.02
Cn1c(=O)ccn(C[C@H](N)C(=O)O)c1=O	–	< 4.00	–	IC50 [7]: Agonist
NC(Cn1ccc(=O)n(Cc2ccccc2C(=O)O)c1=O)C(=O)O (racemic)	5.96	< 3.00	4.01	Kb [8]: 0.6 µM; Kb [9]: 0.8 µM; Kb [10]: 1 µM
N[C@@H](Cn1cc([N+](=O)[O-])c(=O)n(CCC(=O)O)c1=O)C(=O)O	–	< 4.00	4.10	–
N[C@@H](CNC(=O)NCc1cccc(C(=O)O)c1)C(=O)O	–	–	< 3.00	–
N[C@H](Cn1ccc(=O)n(CCC(=O)O)c1=O)C(=O)O	–	< 4.00	–	Activity [6]: 13.2%
N[C@H](Cn1ccc(=O)n(Cc2ccccc2C(=O)O)c1=O)C(=O)O	< 4.00	< 3.00	< 4.00	–
C=C(C)[C@H]1CN[C@H](C(=O)O)[C@H]1CC(=O)O	–	–	–	Bmax [11]: 1.53 pmol/mg
